# Screening data deposited in PubChem BioAssay by several laboratories.
# The list is not random: actives were taken first. Their share in the collection is about 3.6%.
# NR3A LBD binder – NR3A (human) ligand-binding domain modulation; NR3A LBD differential scanning fluorimetry, Tm shift; 0% = protein alone, 100% = glycine-bound protein; hit rate 2.5% among 340,000; Tm shift relative to glycine control, % at 25 µM; AID 1259313;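 active = melting temperature shift of at least 10% of the positive control shift, at one fixed dose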
# NadD inh – inhibitors of Staphylococcus aureus NadD. purified NadD enzyme, colorimetric absorbance read-out. inhibition, % at 20 µM. hit rate 0.78% among 360,000; in the data active = inhibition above about 26%
# UCH37 inh – inhibitors of human deubiquitinating enzyme UCH37; Q9Y5K5; purified proteasome/UCH37, Ub-AMC cleavage fluorescence; inhibition, % (concentration not given with the values); hit rate 0.33% among 330,000;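 active = mean inhibition over replicate wells above about 20%, limit read from the data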;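 note: 0% = compound-free wells with enzyme and 100% = wells lacking proteasome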
# Target sequence (Q9Y5K5 whole entry, looked up): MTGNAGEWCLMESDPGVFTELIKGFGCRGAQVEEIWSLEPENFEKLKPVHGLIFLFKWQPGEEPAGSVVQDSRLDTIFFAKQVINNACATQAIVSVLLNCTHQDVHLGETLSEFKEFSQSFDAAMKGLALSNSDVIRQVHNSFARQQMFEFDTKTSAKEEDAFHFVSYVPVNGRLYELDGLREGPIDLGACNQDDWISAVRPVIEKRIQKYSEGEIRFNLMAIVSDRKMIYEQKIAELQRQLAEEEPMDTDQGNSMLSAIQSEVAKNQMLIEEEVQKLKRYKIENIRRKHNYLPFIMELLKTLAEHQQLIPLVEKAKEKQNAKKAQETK
#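 Reagent: Ub-AMC substrate; assay system: Proteasome-associated human UCH37 deubiquitinase; controls: no-proteasome and no-compound wells; read-out: % inhibition of Ub-AMC cleavage fluorescence; timing: 30 min preincubation with enzyme, 25 min cleavage at room temperature; signal: AMC fluorescence from Ub-AMC cleavage, excitation 355 nm, emission 460 nm; buffer or medium: Tris-HCl pH 7.4 plus ovalbumin, ATP-MgCl2, DTT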
# SENP1 inh – blocks the human SENP1 SUMO protease catalytic domain | hit rate 0.21% among 360,000 | inhibition, % at 10 µM | recombinant SENP1 catalytic domain, CyPet-SUMO1-YPet FRET cleavage;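 active = inhibition at least 30% at 10 µM, raw YFP signal under a set limit, fluorescence ratio 0.5 to 1.5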;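 note: 0% = enzyme with DMSO and 100% = no enzyme wells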
#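 Test system: hSENP1 catalytic domain, recombinant; Amount: 20 pM final SENP1 enzyme; Medium: Tris pH 8 buffer plus EDTA, NaCl, BME, BSA, NP40, catalase; Schedule: 50 min enzyme reaction, room temperature, light-protected; Technique: FRET fluorescence in CFP and YFP emission channels; Controls: no-enzyme wells low, DMSO-plus-enzyme wells high control.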
# ATG4B inh – ATG4B (human) cysteine protease inhibition | Q9Y4P1 | ATG4B cleavage of LC3-PLA2, NBD-HPC fluorescence, 1 h | inhibition, % at 8.33 µM | hit rate 0.51% among 340,000 | AID 504462; in the data active = inhibition above about 40%
# Target sequence (Q9Y4P1 whole entry, looked up): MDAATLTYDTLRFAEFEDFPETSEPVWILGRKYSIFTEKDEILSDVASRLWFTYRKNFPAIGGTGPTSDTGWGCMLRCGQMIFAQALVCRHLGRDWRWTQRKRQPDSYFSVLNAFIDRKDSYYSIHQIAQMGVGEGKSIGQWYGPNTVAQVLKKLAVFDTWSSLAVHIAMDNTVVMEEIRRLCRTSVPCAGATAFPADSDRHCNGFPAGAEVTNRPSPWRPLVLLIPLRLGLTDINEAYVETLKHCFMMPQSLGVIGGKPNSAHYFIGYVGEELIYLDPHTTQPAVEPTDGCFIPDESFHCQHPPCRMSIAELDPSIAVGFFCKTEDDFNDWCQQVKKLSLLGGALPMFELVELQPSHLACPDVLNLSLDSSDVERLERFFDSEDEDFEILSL
# NadD inh conf – NadD (S. aureus) inhibition, single concentration confirmation; shares compounds with NadD inh; purified S. aureus NadD, colorimetric enzyme assay; inhibition, % at 20 µM; hit rate 13% among 2,000; AID 624309; in the data active = inhibition mostly above about 42%, no sharp cut-off; inactive = mostly below about 42%
# SENP1 conf – SENP1 (human) inhibition, single concentration confirmation | shares compounds with SENP1 inh | recombinant SENP1, CyPet-SUMO1-YPet FRET cleavage | inhibition, % at 10 µM | hit rate 34% among 520; in the data active = inhibition mostly above about 35%, no sharp cut-off; inactive = mostly below about 32%;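 note: 0% = enzyme with DMSO and 100% = no enzyme control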
# SENP1 kin conf – confirmation of human SENP1 SUMO protease inhibitors, kinetic. shares compounds with SENP1 inh. recombinant SENP1, CyPet-SUMO1-YPet FRET kinetic cleavage. inhibition, % at 10 µM. hit rate 26% among 520. AID 651690; in the data active = inhibition mostly above about 32%, no sharp cut-off; inactive = mostly below about 29%;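 note: 0% = DMSO with enzyme and 100% = no enzyme substrate only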
# * hit, by the source's call; x = not tested or not shown.
SMILES,NR3A LBD binder,NadD inh,UCH37 inh,SENP1 inh,ATG4B inh,NadD inh conf,others
O=C(NCCOc1ccccc1)c1cccc2c1C(=O)c1ccc(Cl)cc1S2(=O)=O,-6,-6,1,2,-31,x,
COc1cc(/C=C2\SC(=O)N(c3cccc(Cl)c3)C2=O)cc([N+](=O)[O-])c1O,1,26*,7,2,3,-1,
O=C1CC(c2ccco2)CC(O)=C1C=NCC1CCNCC1 (configuration not stated),-2,34*,-3,9,3,6,
O=C(O)COc1ccccc1C=NNC(=O)COc1ccc(-c2ccccc2)cc1,x,x,6,x,x,x,
O=C(/C=C/c1ccc(Br)cc1)NC(=S)Nc1ccc(S(=O)(=O)Nc2nccs2)cc1,-5,54*,8,-1,37,17,
S=c1[nH]nc(-c2cc(-c3ccccc3)n[nH]2)n1N=Cc1cccs1,x,x,2,x,x,x,
CC1CCc2c(sc3ncnc(SCC(=O)N(C)C4CCS(=O)(=O)C4)c23)C1 (configuration not stated),0,1,2,32*,-4,x,SENP1 conf=1;SENP1 kin conf=19
CCCCCCCCC(=O)NN=C(C)c1ccco1,x,x,2,x,x,x,
COc1cccc(C(=O)Nc2cccc(C(C)=O)c2)c1,1,-3,0,3,-2,x,
CC(C)C[C@@H](CN1CCC[C@H]1CN1C(=O)C(=O)NC[C@@H]1Cc1ccccc1)N1C[C@H](Cc2ccccc2)N(CC2CCCCC2)C(=O)C1=O,x,33*,x,-1,x,29,
COc1ccc(OC)c(CCNC(=O)c2ccc3c(=O)[nH]c4c(C(=O)NC(C)C)sc(=S)n4c3c2)c1,-6,33*,12,50*,-10,13,SENP1 conf=41*;SENP1 kin conf=40*
CSc1nnc(-c2ccncc2)n1N=Cc1cn(-c2ccccc2)nc1-c1ccc(Cl)cc1,x,x,-1,x,x,x,
CC(=O)Nc1cccc(/C(C)=N/NC(=O)c2ccc(Cl)cc2Cl)c1,0,-7,x,2,1,x,
CC1(C)CC(=O)C(C=NCC2CCN(C(=O)Cc3ccccc3)CC2)=C(O)C1,-1,36*,4,-2,10,4,
Cc1ccc(C=Nn2c(-c3ccccn3)n[nH]c2=S)o1,x,x,3,x,x,x,
CNC(=S)NN=Cc1c(C)nn(-c2ccccc2)c1Cl,x,x,2,x,x,x,
CC(C)C(NC(=O)c1ccc2c(c1)OCO2)C(=O)NN=Cc1ccco1 (configuration not stated),x,x,0,x,x,x,
Cc1c(/C=N/NC(=O)CNc2ccccc2)c2ccccn2c1C(=O)c1ccc(Cl)cc1,6,36*,x,31*,6,17,SENP1 conf=31;SENP1 kin conf=20
CCc1nnc(NC(=O)c2cc(S(=O)(=O)N3CCN(c4ccccc4)CC3)ccc2Cl)s1,-10,31*,0,1,-10,29,
CC(=O)N1CCn2c3c(c4cc(C)ccc42)CCCC31 (configuration not stated),-1,1,3,18,-4,x,
Oc1ccc(C[C@@H](CN2CCCC2CN2C(=S)NC[C@@H]2Cc2ccccc2)N2C[C@H](Cc3ccccc3)N(CC3CCCCCC3)C2=S)cc1 (some centres not stated),x,46*,x,-2,x,-4,
CCOC(=O)C(=O)NN=Cc1ccc(F)cc1,x,x,5,x,x,x,
Cc1ccc(C=NNc2ncc(Cl)cc2Cl)s1,x,x,0,x,x,x,
CCc1nnc(NS(=O)(=O)c2ccc(N=Cc3c(C)[nH]n(-c4ccc(Cl)cc4)c3=O)cc2)s1,13*,31*,4,2,18,47*,
COc1ccc(C=NNC(=O)CN(C)C(=O)OCc2ccccc2)cc1OC,x,x,2,x,x,x,
SMILES,NR3A LBD binder,NadD inh,UCH37 inh,SENP1 inh,ATG4B inh,NadD inh conf,others
Cn1c(SCC(=O)Nc2ccc(F)cc2)nc2c([nH]c3ccccc32)c1=O,0,8,-3,-1,-7,x,
Cn1cccc1-c1cc(C(=O)NN=Cc2ccc(Cl)cc2)[nH]n1,x,x,0,x,x,x,
CC(CC(=O)Nc1ccccn1)=NNC(=O)c1ccc2ccccc2c1,x,x,4,x,x,x,
O=C(O)c1ccc(NN=C2CCSc3ccc(F)cc32)cc1,x,x,13,x,x,x,
Cc1ccc(C=NNC(=O)c2nnn(-c3nonc3N)c2CSc2ccc(Cl)cc2)o1,x,x,-11,x,x,x,
COc1ccc(-c2nc3ncccn3c2Nc2ccccc2)cc1,0,1,-36,37*,-4,x,SENP1 conf=-5;SENP1 kin conf=23
O=C(NN=Cc1cccs1)c1cncc(Br)c1,x,x,6,x,x,x,
O=C(CSc1n[nH]c(=O)n1C1CC1)Nc1ccc(F)c(Cl)c1,1,-4,0,44*,-3,x,SENP1 conf=11;SENP1 kin conf=8
Cc1ccc(C(=O)C[n+]2cccc3ccccc32)cc1,0,-2,-1,30*,-1,x,SENP1 conf=14;SENP1 kin conf=16
Cc1cc(C)c2nc(NNC(=O)c3cc(=O)c4ccccc4o3)sc2c1,2,59*,3,9,5,62*,
CCn1ncc(C=NNC(=O)c2csc3ccccc23)c1C,x,x,2,x,x,x,
COc1cc(/C=C(\C#N)c2nc(-c3cc4ccccc4oc3=O)cs2)ccc1O,8,50*,1,-25,-5,-6,
O=c1[nH]c(C2CCN(S(=O)(=O)/C=C/c3ccccc3)CC2)nc2c1nnn2Cc1ccc(F)cc1,4,35*,5,0,-15,35,
CC1=C(C(=O)Nc2ccccc2)C(c2ccc(Cl)cc2)n2c(s/c(=C/c3cccc(OCC(=O)O)c3)c2=O)=N1 (configuration not stated),-4,23,x,14,27,x,
CC(=O)Nc1ccc(S(=O)(=O)NC2=C(N3CCN(Cc4ccccc4)CC3)C(=O)c3ccccc3C2=O)cc1,-5,10,4,-24,3,x,
COc1ccc(C=NNC(=O)c2cccnc2)cc1O,x,x,9,x,x,x,
O=C(CSCc1ccccc1)NN=Cc1cc2c(cc1Br)OCO2,x,x,3,x,x,x,
CC(Cn1nnc2ccccc21)=NOC(=O)c1ccccc1C,x,x,4,x,x,x,
Cc1ccc(C(=O)ON=C2CCCc3ccccc32)cc1,x,x,3,x,x,x,
Cc1cc2c(C)nc(N/N=C/c3ccc([N+](=O)[O-])cc3)nc2o1,-3,-6,x,36*,0,x,SENP1 conf=32;SENP1 kin conf=19
